ChEMBL document CHEMBL1149869, “Antifungal and antimycobacterial activity of 1-(3,5-diaryl-4,5-dihydro-1H-pyrazol-4-yl)-1H-imidazole derivatives” (2008)
Values after ≈ are worked out from the molar mass of the structure shown.

Columns and labels:
Format in all cases: functional
Candida albicans [1] = assay: Antifungal activity against Candida albicans 685 after 24 hrs
How it was run: (§1)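 Clinical isolate C. albicans 685 tested by NCCLS (1997) reference broth method; compound stocks 2 mg/mL in DMSO; miconazole and amphotericin B as standards; MIC read after 24 and 48 h incubation, each determined twice in duplicate experiments.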

Candida albicans [2] = assay: Antifungal activity against Candida albicans 685 after 48 hrs; how it was run: as §1
[3] = tested on: Mycobacterium tuberculosis; assay: Antitubercular activity against Mycobacterium tuberculosis H37Rv micro-dilution Resazurin assay
How it was run: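 Microdilution Resazurin assay (MRA) run for 1 week against reference strain M. tuberculosis H37Rv. Compound stocks were 2 mg/mL in DMSO, with DMSO tested up to 2% (v/v). MIC was the lowest concentration preventing the blue-to-pink Resazurin colour change, read visually twice in duplicate experiments. Viable counts on agar from control and test wells.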

SMILES	MIC (Candida albicans [1])	MIC (Candida albicans [2])	MIC [3]
CN1N=C(c2ccc(Br)cc2)[C@@H](n2ccnc2)[C@H]1c1ccc(Br)cc1 (racemic)	0.06 µg/mL (≈ 0.13 µM)	0.06 µg/mL (≈ 0.13 µM)	8 µg/mL (≈ 17.4 µM)
Cc1ccc(C2=NN(C)[C@H](c3ccc(C)cc3)[C@@H]2n2ccnc2)cc1 (racemic)	4 µg/mL (≈ 12.1 µM)	64 µg/mL (≈ 194 µM)	16 µg/mL (≈ 48.4 µM)
Brc1ccc(C2=NN[C@H](c3ccc(Br)cc3)[C@H]2n2ccnc2)cc1 (racemic)	4 µg/mL (≈ 8.97 µM)	8 µg/mL (≈ 17.9 µM)	8 µg/mL (≈ 17.9 µM)
Clc1ccc(C2=NN[C@H](c3ccc(Cl)cc3)[C@H]2n2ccnc2)cc1 (racemic)	4 µg/mL (≈ 11.2 µM)	16 µg/mL (≈ 44.8 µM)	8 µg/mL (≈ 22.4 µM)
Clc1ccc(C2=NN[C@H](c3ccc(Cl)cc3Cl)[C@H]2n2ccnc2)c(Cl)c1 (racemic)	8 µg/mL (≈ 18.8 µM)	64 µg/mL (≈ 150 µM)	8 µg/mL (≈ 18.8 µM)
CN1N=C(c2ccc(Cl)cc2)[C@@H](n2ccnc2)[C@H]1c1ccc(Cl)cc1 (racemic)	0.06 µg/mL (≈ 0.162 µM)	0.06 µg/mL (≈ 0.162 µM)	8 µg/mL (≈ 21.5 µM)
CN1N=C(c2ccc(Cl)cc2Cl)[C@@H](n2ccnc2)[C@H]1c1ccc(Cl)cc1Cl (racemic)	0.12 µg/mL (≈ 0.273 µM)	32 µg/mL (≈ 72.7 µM)	16 µg/mL (≈ 36.4 µM)
Cc1ccc(C2=NN[C@@H](c3ccc(C)cc3)[C@@H]2n2ccnc2)cc1 (racemic)	8 µg/mL (≈ 25.3 µM)	64 µg/mL (≈ 202 µM)	16 µg/mL (≈ 50.6 µM)
c1ccc(C2=NN(c3ccccc3)[C@H](c3ccccc3)[C@H]2n2ccnc2)cc1 (racemic)	0.06 µg/mL (≈ 0.165 µM)	1 µg/mL (≈ 2.74 µM)	8 µg/mL (≈ 22 µM)
Cc1ccc(C2=NN(c3ccccc3)[C@H](c3ccc(C)cc3)[C@H]2n2ccnc2)cc1 (racemic)	8 µg/mL (≈ 20.4 µM)	64 µg/mL (≈ 163 µM)	4 µg/mL (≈ 10.2 µM)
Brc1ccc(C2=NN(c3ccccc3)[C@H](c3ccc(Br)cc3)[C@H]2n2ccnc2)cc1 (racemic)	1 µg/mL (≈ 1.91 µM)	64 µg/mL (≈ 123 µM)	8 µg/mL (≈ 15.3 µM)
Clc1ccc(C2=NN(c3ccccc3)[C@H](c3ccc(Cl)cc3Cl)[C@H]2n2ccnc2)c(Cl)c1 (racemic)	2 µg/mL (≈ 3.98 µM)	> 64 µg/mL	4 µg/mL (≈ 7.96 µM)
Cc1ccc(C2=NN(c3ccc(F)cc3)[C@H](c3ccc(C)cc3)[C@H]2n2ccnc2)cc1 (racemic)	64 µg/mL (≈ 156 µM)	64 µg/mL (≈ 156 µM)	4 µg/mL (≈ 9.74 µM)
Fc1ccc(N2N=C(c3ccc(Cl)cc3)[C@H](n3ccnc3)[C@H]2c2ccc(Cl)cc2)cc1 (racemic)	2 µg/mL (≈ 4.43 µM)	> 64 µg/mL	4 µg/mL (≈ 8.86 µM)
Fc1ccc(N2N=C(c3ccc(Br)cc3)[C@H](n3ccnc3)[C@H]2c2ccc(Br)cc2)cc1 (racemic)	8 µg/mL (≈ 14.8 µM)	> 64 µg/mL	4 µg/mL (≈ 7.4 µM)
Fc1ccc(N2N=C(c3ccccc3)[C@H](n3ccnc3)[C@H]2c2ccccc2)cc1 (racemic)	0.06 µg/mL (≈ 0.157 µM)	1 µg/mL (≈ 2.61 µM)	8 µg/mL (≈ 20.9 µM)
Fc1ccc(N2N=C(c3ccc(Cl)cc3Cl)[C@@H](n3ccnc3)[C@@H]2c2ccc(Cl)cc2Cl)cc1 (racemic)	1 µg/mL (≈ 1.92 µM)	> 64 µg/mL	16 µg/mL (≈ 30.8 µM)
Clc1ccc(C2=NN(c3ccccc3)[C@H](c3ccc(Cl)cc3)[C@H]2n2ccnc2)cc1 (racemic)	2 µg/mL (≈ 4.62 µM)	64 µg/mL (≈ 148 µM)	4 µg/mL (≈ 9.23 µM)
c1ccc(C2=NN[C@H](c3ccccc3)[C@H]2n2ccnc2)cc1 (racemic)	16 µg/mL (≈ 55.5 µM)	> 64 µg/mL	16 µg/mL (≈ 55.5 µM)
CN1N=C(c2ccccc2)[C@@H](n2ccnc2)[C@H]1c1ccccc1 (racemic)	1 µg/mL (≈ 3.31 µM)	64 µg/mL (≈ 212 µM)	8 µg/mL (≈ 26.5 µM)
C[C@@H]1[C@H](O)[C@@H](C)/C=C/C=C/C=C/C=C/C=C/C=C/C=C/[C@H](O[C@@H]2O[C@H](C)[C@@H](O)[C@H](N)[C@@H]2O)C[C@@H]2O[C@](O)(C[C@@H](O)C[C@@H](O)[C@H](O)CC[C@@H](O)C[C@@H](O)CC(=O)O[C@H]1C)C[C@H](O)[C@H]2C(=O)O [AMPHOTERICIN B]	1 µg/mL (≈ 1.08 µM)	1 µg/mL (≈ 1.08 µM)	
NNC(=O)c1ccncc1 [ISONIAZID]			0.5 µg/mL (≈ 3.65 µM)
Clc1ccc(COC(Cn2ccnc2)c2ccc(Cl)cc2Cl)c(Cl)c1 (stereo not given) [MICONAZOLE]	0.06 µg/mL (≈ 0.144 µM)	0.12 µg/mL (≈ 0.288 µM)	
